Source: PubChem (several laboratories)
iPSC survival up – enhancers of human iPSC single-cell survival. 360,000 compounds, 0.044% hits. hiPSC single-cell survival, ATPlite luminescence; 100% = ROCK inhibitor wells, 0% = DMSO. survival enhancement, % at 20 µM; in the data active = survival enhancement above about 18%;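 note: cells exposed to compounds for 16 hours before the ATP read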
TbMetRS inhib – Trypanosoma brucei MetRS inhibition; purified T. brucei MetRS, ATP depletion, Kinase-Glo luminescence; inhibition, % at 11.9 µM; 360,000 compounds, 0.4% hits;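 active = inhibition above a per-plate cutoff of the control wells' mean inhibition plus 3 SD, cut at about 5.5% in these data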;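 note: 0% = DMSO wells median and 100% = median of wells with control inhibitor compound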
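Assay system: T. brucei methionyl-tRNA synthetase, purified | Medium: HEPES buffer with MgCl2, KCl, DTT, spermine, BSA, pyrophosphatase | Compound: 11.9 µM single point | Incubation: 15 min enzyme-compound preincubation, 2 h reaction, 10 min detection, 25 °C | Measured by: Kinase-Glo luciferase luminescence reporting remaining unconsumed ATP | Measure: % inhibition normalized to control-well medians | Replication: Singlicate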
ABCB6 inh 2 – inhibitors of human ABC transporter ABCB6; 360,000 compounds, 0.19% hits; K562-ABCB6 porphyrin accumulation, flow cytometry, 1 h; active compounds read low; Q9NP58; fluorescence ratio to DMSO, % at 10 µM; AID 602162;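 active = fluorescence ratio to DMSO below 75%, the collection mean minus 3 SD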;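 note: signal is porphyrin accumulated inside mitochondria; 100% equals median channel fluorescence of DMSO control wells; lower ratio means ABCB6 inhibition with less porphyrin fluorescence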
Exocytosis inh – blocks lytic granule exocytosis; TALL-104 LAMP-1 surface exposure, flow cytometry; cells stimulated with thapsigargin and PMA; AID 651702; 360,000 compounds, 0.66% hits; inhibition, % at 10 µM;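 active = inhibition above about 55%, limit read from the data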
MC4R ag barr – agonists of human melanocortin 4 receptor (MC4R) beta-arrestin | P32245 | U2OS MC4R beta-arrestin complementation, luminescence; percent of melanotan II response, DMSO zero | activation, % at 8.9 µM | 360,000 compounds, 0.98% hits;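 active = activation above a per-plate cutoff, the mean activation of sample wells on that plate plus 3 SD, cut at about 8% in these data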
MC4R antagonist – antagonists of human melanocortin 4 receptor (MC4R); P32245; MC4R-expressing cells, MTII-stimulated cAMP, LANCE TR-FRET; inhibition, % at 6.5 µM; 360,000 compounds, 0.48% hits; AID 540295;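 active = inhibition above its plate's cutoff, the mean of tested wells on that plate plus 3 SD, cut at about 29% in these data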;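 note: 0% = Melanotan II alone and 100% = Melanotan II plus saturating MCL0020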
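System – human MC4R-expressing U2OS cells · Also added – Melanotan II · Dosing – one concentration, 6.5 µM nominal · Timing – 30-min compound, 1-h challenge, 1-h detection, room temperature · Measured by – Eu-cAMP/anti-cAMP TR-FRET, emission 671 nm · Replicates – singlicate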
MC4R barr ag – human MC4R beta-arrestin agonism confirmation; activation, % at 8.9 µM; AID 602192; U2OS MC4R beta-arrestin recruitment, luminescence; scaled DMSO 0%, Melanotan II 100%; 2,400 compounds, 31% hits; shares compounds with MC4R ag barr;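 active = mean activation across replicates above the hit cutoff set in the earlier primary screen, cut at about 8% in these data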
MOR-DOR barr ag – counter-screen for MC4R agonists: agonists of mu-delta opioid heterodimer | shares compounds with MC4R ag barr | U2OS PathHunter beta-arrestin, beta-gal luminescence; percent of deltorphin B response, DMSO zero | activation, % at 9.2 µM | 2,400 compounds, 5.8% hits;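 active = mean activation across replicates exceeds the hit threshold derived in the earlier primary screen, cut at about 18% in these data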;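 note: 100% = deltorphin B at 0.9 µM final and 0% = DMSO alone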
Target sequence (P35372 whole entry, looked up): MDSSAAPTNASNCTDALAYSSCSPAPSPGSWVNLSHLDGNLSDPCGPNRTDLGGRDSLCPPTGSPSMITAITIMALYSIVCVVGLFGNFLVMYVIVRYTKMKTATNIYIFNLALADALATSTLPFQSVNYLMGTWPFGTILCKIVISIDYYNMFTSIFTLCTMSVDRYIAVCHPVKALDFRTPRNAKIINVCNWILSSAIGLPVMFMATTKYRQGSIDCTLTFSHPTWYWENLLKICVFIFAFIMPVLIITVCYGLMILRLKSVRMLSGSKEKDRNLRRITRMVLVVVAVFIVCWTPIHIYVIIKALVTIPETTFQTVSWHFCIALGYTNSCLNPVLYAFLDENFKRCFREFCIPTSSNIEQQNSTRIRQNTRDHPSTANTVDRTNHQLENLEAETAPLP
Target sequence (P41143 whole entry, looked up): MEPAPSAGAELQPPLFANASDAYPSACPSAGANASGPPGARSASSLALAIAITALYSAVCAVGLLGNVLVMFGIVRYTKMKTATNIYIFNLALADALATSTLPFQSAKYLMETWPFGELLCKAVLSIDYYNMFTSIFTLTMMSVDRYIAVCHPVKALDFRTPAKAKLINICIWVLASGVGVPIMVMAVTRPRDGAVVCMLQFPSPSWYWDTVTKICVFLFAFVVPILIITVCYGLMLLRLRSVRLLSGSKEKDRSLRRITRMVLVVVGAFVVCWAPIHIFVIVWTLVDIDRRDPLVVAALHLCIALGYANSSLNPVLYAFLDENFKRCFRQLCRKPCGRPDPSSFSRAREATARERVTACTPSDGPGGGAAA
An asterisk follows results filed as active; . = no result given. Shown are actives, neighbours in structure and some others; about 2.6% of the full set was active somewhere.

SMILES | iPSC survival up | TbMetRS inhib | ABCB6 inh 2 | Exocytosis inh | MC4R ag barr | MC4R antagonist | MC4R barr ag | MOR-DOR barr ag
Cc1cc(NC(=O)CSc2nc3cc(C)c(C)cc3cc2C)no1 | -0.2 | -0.1 | 100.0 | 6.5 | 0.3 | 21.8 | . | .
Cc1nn(Cc2c(F)c(F)c(F)c(F)c2F)c(C)c1NC(=O)c1cccc(COc2ccccc2Cl)c1 | 4.3 | 0.0 | 99.0 | -0.2 | 17.2* | 9.3 | 6.3 | 3.4
Cc1cc(C(=O)Nc2ccccc2Cc2ccccc2)no1 | 1.0 | -0.1 | 95.0 | 0.4 | -3.1 | -0.5 | . | .
Cn1c(=O)c(C(=O)CSc2ccccc2)c(N)n(Cc2ccccc2)c1=O | -2.2 | -1.4 | 92.0 | 7.0 | 29.5* | -1.5 | 0.9 | 8.7
Cc1ccc(Nc2nnc(SC3CCOC3=O)s2)c(C)c1 (stereo unspecified) | -0.4 | 0.0 | 97.0 | 0.0 | -1.1 | -1.1 | . | .
CC(=O)c1ccc(NC(=O)CN2CCN(S(=O)(=O)c3ccc4c(c3)OCCO4)CC2)cc1 | -0.7 | -0.3 | 98.0 | -8.3 | 0.8 | 3.5 | . | .
COc1ccc(-c2csc3nc(C)nc(N4CCCCC4)c23)cc1OC | -0.4 | -1.1 | 97.0 | 15.2 | 9.6* | 4.7 | -0.7 | 4.3
Cc1ccc(S(=O)(=O)N2CCC(C(=O)NCC3CC3)CC2)cc1 | -0.8 | -0.1 | 100.0 | -2.9 | 1.2 | 20.3 | . | .
CC(C)(C)C(=O)O/N=C(\N)COc1cccc(Cl)c1 | 2.6 | -0.7 | 97.0 | -6.7 | -2.7 | -0.3 | . | .
Cc1cnc(C(=O)OCc2ccc(C#N)cc2)cn1 | 2.8 | -0.4 | 101.0 | -4.8 | 0.5 | 7.9 | . | .
CC(C)(C)OC(=O)N[C@@H](Cc1ccccc1)c1nnc(SCC(=O)c2ccc(Cl)cc2)o1 | -1.6 | -0.7 | 89.0 | -0.3 | 34.9* | -0.6 | 1.6 | 3.0
COc1cc(/C=N/NC(=O)c2ccccn2)ccc1OC(=O)c1ccccc1Br | -0.3 | -0.8 | 93.0 | -4.3 | 12.5* | -1.5 | 5.5 | 1.0
CC(=O)c1nn(-c2ccc(Br)cc2)cc1C(=O)c1ccccc1 | 0.9 | -0.1 | 105.0 | -0.6 | 29.0* | -11.8 | 2.2 | 19.0*
CCOC(=O)c1[nH]c(C)c(C(=O)OCc2ccccc2F)c1C | -0.1 | 0.0 | 99.0 | -15.3 | 25.8* | -13.8 | 3.4 | 7.1
O=C(Nc1ccccc1)Nc1ccc(Br)c(Cl)c1 | -0.7 | 3.3 | 92.0 | -0.1 | 1.7 | -2.7 | . | .
Cc1ccc(C)c(N2CCN(CCCNC(=O)Cn3cccc3C(=O)c3ccccc3C)CC2)c1 | -3.1 | 0.1 | 99.0 | 26.6 | 12.0* | 8.7 | 13.6* | 15.2
COc1ccc(CC(=O)Nc2ccc(-c3noc(-c4ccccc4OC)n3)cc2)cc1 | -2.6 | -0.5 | 100.0 | -4.8 | 16.1* | 0.3 | 23.9* | 14.0
O=Nc1c(O)n(Cc2ccccc2)c2ccccc12 | -0.3 | 0.3 | 96.0 | -3.6 | 1.4 | 7.3 | . | .
O=C(NCc1ccco1)c1cc(-c2ccc3c(c2)OCO3)on1 | -1.9 | -1.2 | 99.0 | -2.0 | 11.9* | 4.0 | 5.8 | 4.7
O=c1[nH]c(Cn2nnc(-c3ccccc3)n2)nc2scc(-c3ccccc3)c12 | 0.2 | -2.0 | 106.0 | -2.0 | 11.8* | -3.3 | 1.5 | 6.8
COc1ccc(N=c2oc3c(OC)cccc3cc2C(=O)NCc2ccco2)c(OC)c1 | -0.4 | -0.2 | 100.0 | 0.3 | 31.6* | 17.1 | 12.8* | 24.6*
COc1cccc(CNC(=O)c2ccc(NC(=O)C3=CSCCO3)cc2)c1 | -0.3 | -0.4 | 95.0 | -7.2 | 1.1 | -4.0 | . | .
CC(C)CSc1nc2c(c(=O)[nH]c(=O)n2C)n1CC(O)COc1cccc2ccccc12 (stereo unspecified) | 0.6 | -1.3 | 88.0 | 0.4 | 14.3* | 6.6 | 2.7 | 5.5
CC(=O)c1ccc(-c2cnc3c(NC=O)cc(-c4cccc(C(=O)N(C)C)c4)cn23)cc1 | -2.8 | -0.3 | 96.0 | -4.8 | 2.5 | -0.8 | . | .
